# This is a sample that favours compounds with a hit; in the whole collection about 29% have one here.
# CYP2C9 inh – blockers of cytochrome P450 2C9 activity – biochemical, luminescence, ADME assay, primary screen; 96,000 compounds, 20% hits; P11712; CYP2C9 Supersomes, luciferin-H conversion; AID 777, 2007; inhibition, % at 5 µM;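 active = blocking of liver enzyme CYP2C9 beyond about 50% at 5 µM, limit read from the data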
# CYP2C19 inh – blockers of cytochrome P450 2C19 activity – biochemical, luminescence, ADME assay, primary screen | CYP2C19 Supersomes, luciferin-H EGE luminescence, 30 min | inhibition, % at 5 µM | 96,000 compounds, 21% hits | AID 778, 2007;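 active = CYP2C19 inhibition above a set limit at 5 µM in the primary screen, cut at about 50% in these data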
# Target sequence (P33261 whole entry, looked up): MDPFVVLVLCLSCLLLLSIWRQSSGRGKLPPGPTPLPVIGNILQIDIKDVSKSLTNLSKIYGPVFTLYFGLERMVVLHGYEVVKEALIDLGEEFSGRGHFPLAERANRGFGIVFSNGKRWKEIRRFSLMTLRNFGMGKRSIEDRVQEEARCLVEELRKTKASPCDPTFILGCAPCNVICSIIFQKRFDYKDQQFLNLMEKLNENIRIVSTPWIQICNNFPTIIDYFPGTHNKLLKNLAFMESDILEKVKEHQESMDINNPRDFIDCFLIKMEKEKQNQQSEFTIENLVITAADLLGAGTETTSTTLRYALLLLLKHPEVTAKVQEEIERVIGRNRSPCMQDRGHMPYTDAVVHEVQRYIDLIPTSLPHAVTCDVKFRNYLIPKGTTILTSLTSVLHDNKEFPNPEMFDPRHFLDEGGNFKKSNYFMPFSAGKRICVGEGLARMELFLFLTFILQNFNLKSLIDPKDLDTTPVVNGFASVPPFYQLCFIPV
# CYP2C9 act – human CYP2C9 activators, primary screen, biochemical, luminescence; Cytochrome P450 2C9 (Homo sapiens), P11712; recombinant CYP2C9, luciferin-H conversion; stronger effect = higher value; factor 1 = untreated enzyme, 0 = blocked; activation factor at 5 µM; 96,000 compounds, 1.4% hits;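 active = activation factor of 2 or more for CYP2C9 at a 5 µM dose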
# CYP2C19 act – human CYP2C19 activators, primary screen, biochemical, luminescence; recombinant CYP2C19, luciferin-H EGE luminescence; stronger effect = higher value; 0 = fully inhibited enzyme, 1 = untreated enzyme; activation factor at 5 µM; 96,000 tested, under 10 active; AID 1025, 2008;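 active = activation factor of at least 2 at 5 µM in the primary screen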
# Ecoli tolC – growth inhibitors of E. coli tolC mutant, primary screen, strain BW25113 ΔtolC::kan, 384-well. growth inhibition, % at 10 µM (by protocol). OD615. 65,000 compounds, 2.2% hits;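 active = growth inhibition at or above a cutoff equal to the mean over every tested compound plus 3 SD, cut at about 60% in these data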;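 also: growth measured after 20 h incubation at 37 °C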
#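 Assay system: tolC-deleted E. coli BW25113. Medium: kanamycin-containing LB broth (50 µg/mL). Dosing: 10 µM final, single dose. Timing: bacterial growth with compound for 20 h at 37 °C. Detection: A615 absorbance measurement. Read-out basis: growth inhibition in percent.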
# Ecoli WT expand – growth inhibitors of wild-type E. coli, primary screen, strain BW25113, expanded library, OD600. OD600 absorbance. 98,000 compounds, 0.15% hits. growth inhibition, % at 100 µM;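 active = growth inhibition above about 50% at one test dose, limit read from the data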;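 also: growth measured after 20 h incubation at 37 °C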
# Numbers stand for hits; . = inactive; / = no result shown.
SMILES,CYP2C9 inh,CYP2C19 inh,CYP2C9 act,CYP2C19 act,Ecoli tolC,Ecoli WT expand
O=C(NCc1cc(C(F)(F)F)cc(C(F)(F)F)c1)C12CN(Cc3ccccc3)CC1C(c1cccc([N+](=O)[O-])c1)=NO2 (stereo unspecified),.,.,.,.,/,.
Cc1nc2ccccc2n1CCc1nc2c3ccccc3nc(SCC(=O)NCc3ccco3)n2n1,72,.,.,.,.,.
CCCN1C(=O)c2ccccc2NC1c1ccc(OC)cc1O (stereo unspecified),.,81,.,.,.,.
COCCNC(=O)Cn1c(=O)n(CCC(=O)NCCc2ccccc2)c(=O)c2ccccc21,/,/,/,/,.,/
COC(=O)c1sccc1NC(=S)N1CCCCC1C (stereo unspecified),.,63,.,.,/,.
CCc1nnc(NC(=O)CC(CN(C)S(=O)(=O)c2ccccc2)c2ccccc2)s1 (stereo unspecified),.,.,.,.,/,.
CN(c1ccc(C(=O)O)cc1)S(=O)(=O)c1ccccc1,.,.,.,.,.,.
Clc1ccc(-c2cc(CSc3ccccc3)on2)cc1,.,.,.,.,/,.
O=C1c2ccccc2C(O)(Cc2ccccc2)N1c1ccc2c(c1)OCO2 (stereo unspecified),90,87,.,.,.,.
CCCOc1ccc(NC2=CC(=O)CC(C)(C)C2)cc1,78.9,.,.,.,.,.
COc1ccc(NC2c3ccccc3C(=O)N2Cc2ccco2)cc1OC (stereo unspecified),.,64,.,.,.,.
COc1ccc(C(=O)Nc2ccc(S(=O)(=O)N3CCCCC3C)cc2)c(OC)c1OC (stereo unspecified),.,.,.,.,66,.
CCOC(=O)c1[nH]c(C)c(C(=O)NCc2ccc(Cl)cc2)c1C,.,.,.,.,.,.
Cc1ccc(S(=O)(=O)N2CCN(C(=O)CSc3nc4ccccc4o3)C2)cc1,.,88,.,.,.,.
COc1ccccc1COC(=O)Nc1c(C)nn(C)c1Cl,.,.,.,.,/,.
COc1cccc(OC)c1C(=O)NN1CCCCC1,.,.,.,.,/,.
CC(NC(=O)Cc1ccc(F)cc1)C(c1cccs1)N1CCN(C)CC1 (stereo unspecified),/,/,/,/,.,/
COC(=O)c1cc(NC2c3ccccc3C(=O)N2Cc2ccco2)cc(C(=O)OC)c1 (stereo unspecified),.,77,.,.,/,.
CC(=O)Nc1nc(C)c(-c2csc(Nc3cccc([N+](=O)[O-])c3)n2)s1,89.4,82.7,.,.,/,.
Cc1ccc(NC(=O)c2ccccc2)cc1,.,.,.,.,/,.
CCOc1ccc(N(CC(=O)NCc2ccccc2)S(=O)(=O)c2c(C)noc2C)cc1,.,91.2,.,.,.,.
COc1ccc(S(=O)(=O)NCCSCc2ccco2)cc1,.,89,.,.,.,.
O=C1CN(C(=O)COC(=O)c2ccccc2NC(=O)c2ccco2)c2ccccc2N1,75.7,.,.,.,.,.
CCn1nc(NS(=O)(=O)c2ccccc2)c2cc3cccc(C)c3nc21,79,.,.,.,.,.
CC(C)c1ccc2nc3sc(C(=O)N4CCc5ccccc5C4)c(N)c3cc2c1,51.3,.,.,.,/,.
SMILES,CYP2C9 inh,CYP2C19 inh,CYP2C9 act,CYP2C19 act,Ecoli tolC,Ecoli WT expand
CN(C)c1ccc(NC(=O)COC(=O)CCC(=O)c2ccc(F)cc2)cc1,81,90,.,.,/,.
CC(=O)Oc1c(Cl)c(N2CCOCC2)c(OC(C)=O)c2ccccc12,.,52.0,.,.,.,.
C=CCOc1c2ccc(C(=O)NCc3ccc(C)cc3)cc2nn1C,.,.,.,.,/,.
CC1(C)CC(=O)C2=C(C1)c1c(ccc3ccccc13)NC2c1ccc(Br)o1 (stereo unspecified),96,75,.,.,/,.
c1ccc2c(CSc3nnc(-c4ccncc4)o3)cccc2c1,91,96,.,.,/,.
Cc1onc(-c2ccccc2)c1C(=O)Oc1cccnc1,.,51,.,.,.,.
N#CC1=C(N)SC(N)=C(C#N)C1CCc1ccccc1,92,85,.,.,.,.
CCc1c(C(=O)NC2CCCC2)csc1C,.,.,.,.,.,.
CCOC(=O)c1c(C)[nH]c(C(=O)CN2CC(C)OC(C)C2)c1C (stereo unspecified),.,.,.,.,.,.
COC(=O)c1cccc(S(=O)(=O)N2CCC(C)CC2)c1,.,55,.,.,.,.
Cc1cccc(NC(=O)CSc2nnc(-c3ccncc3)n2C)c1,52.1,79.9,.,.,.,.
CCn1cc(C(=O)Nc2ccc(NC(=O)c3ccco3)cc2)c(=O)c2ccc(C)nc21,/,/,/,/,.,/
O=C(Nc1ccc2c(c1)OCO2)C1CCN(C(=O)c2cccs2)CC1,.,.,.,.,.,.
CC(=O)c1c(C)[nH]c(C(=O)Nc2cc(C)cc(C)c2)c1C,84,58,.,.,/,.
COc1cc(/C=N/NC(=O)c2c(-c3ccccc3)noc2C)ccc1O,77,52,.,.,/,.
COCCn1c(=O)c2c3c(sc2n(CC(N)=O)c1=O)CCCC3,/,/,/,/,.,/
Cc1ccc(NC2=NC3(CCCCC3)N=C(N)N2)c(C)c1,.,.,.,.,.,.
O=C(O)c1ccc(-c2ccc(O)c(F)c2)cc1,.,.,.,.,.,.
O=C(N/N=C/c1ccccc1Cl)c1cccc(F)c1,.,.,.,.,/,.
COc1ccc(C(=O)c2ccc(N3CCN(C(=O)c4ccc(F)cc4)CC3)c(F)c2)cc1Br,.,65.9,.,.,/,.
CC(SCC(=O)Nc1ccc(S(=O)(=O)N2CCCCC2)cc1)C(=O)O (stereo unspecified),56.3,.,.,.,.,.
O=c1cc(-c2ccccc2)nc2nc(COc3ccccc3)[nH]n12,.,.,.,.,.,.
COc1ccc(NC(=S)NCc2ccco2)c(OC)c1,.,81.0,.,.,/,.
COC(=O)c1c(NC(=O)C2CC(=O)NN2Cc2ccccc2)sc(C)c1C (stereo unspecified),82.3,85.5,.,.,/,.
CC(C)C(NS(=O)(=O)c1cccc2nsnc12)C(=O)Nc1nc2ccc(Cl)cc2s1 (stereo unspecified),.,.,.,.,/,.
O=C(CCC1CCCC1)N1CCN(C(=O)C2CC2)CC1,/,/,/,/,.,.
O=C(CSc1nnc(COc2cccc3cccnc23)o1)N1CCc2ccccc21,.,.,.,.,.,.

# Source: PubChem BioAssay (several laboratories)
